From ChEMBL document CHEMBL3525910, “Pharmacokinetics of oral D-serine in D-amino acid oxidase knockout mice” (Drug Metab Dispos, 2012)

Tests used:
Format in all cases: ADME, organism-based
[1] = Tmax in wild-type mouse at 30 mg/kg, po; set-up: dose 30 mg/kg, route oral; conditions: in vivo
Outline: (§1)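 Mice (wild-type 129SvEv or DAAO knockout; n = 3–6 per time point, n = 2 at 120 and 240 min for the group also given CBIO 30 mg/kg in 10% DMSO/0.9% saline) dosed orally, 10 ml/kg, with D-serine 30 mg/kg. Cardiac-puncture blood taken at 30, 60, 120, 240 min into heparin tubes and spun to plasma. Methanol extraction, derivatization, then HPLC fluorescence (ex 344/em 443 nm). Parameters from noncompartmental analysis.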

[2] = Tmax in wild-type mouse at 30 mg/kg, po in presence of CBIO; set-up: dose 30 mg/kg, route oral; conditions: in vivo; outline: as §1
[3] = Tmax in DAAO knockout mouse at 30 mg/kg, po; set-up: dose 30 mg/kg, route oral; conditions: in vivo; outline: as §1
[4] = Cmax in wild-type mouse at 30 mg/kg, po; set-up: dose 30 mg/kg, route oral; conditions: in vivo; outline: as §1
[5] = Cmax in wild-type mouse at 30 mg/kg, po in presence of CBIO; set-up: dose 30 mg/kg, route oral; conditions: in vivo; outline: as §1
[6] = Cmax in DAAO knockout mouse at 30 mg/kg, po; set-up: dose 30 mg/kg, route oral; conditions: in vivo; outline: as §1
[7] = Elimination half life in wild-type mouse at 30 mg/kg, po; set-up: dose 30 mg/kg, route oral; conditions: in vivo, read-out: beta t1/2 (converted); outline: as §1
[8] = Elimination half life in wild-type mouse at 30 mg/kg, po in presence of CBIO; set-up: dose 30 mg/kg, route oral; conditions: in vivo, read-out: beta t1/2 (converted); outline: as §1
[9] = Elimination half life in DAAO knockout mouse at 30 mg/kg, po; set-up: dose 30 mg/kg, route oral; conditions: in vivo, read-out: beta t1/2
Outline: (§2)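 DAAO knockout mice were dosed orally (10 ml/kg) with D-serine 30 mg/kg, n = 3–6 per time point, and plasma was taken at 30–240 min. D-serine was measured by methanol extraction, derivatization and reversed-phase HPLC with fluorescence detection. Cmax and Tmax are observed values. t½ = 0.693/λz with uniform weighting. AUClast is by the log-linear trapezoidal rule, with variance by Bailer's method.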

[10] = AUC (0 to last) in wild-type mouse at 30 mg/kg, po; set-up: time 0 - last, dose 30 mg/kg, route oral; conditions: plasma; outline: as §1
[11] = AUC (0 to last) in wild-type mouse at 30 mg/kg, po in presence of CBIO; set-up: time 0 - last, dose 30 mg/kg, route oral; conditions: plasma; outline: as §1
[12] = AUC (0 to last) in DAAO knockout mouse at 30 mg/kg, po; set-up: time 0 - last, dose 30 mg/kg, route oral; conditions: plasma; outline: as §2
[13] = AUC (0 to infinity) in wild-type mouse at 30 mg/kg, po; set-up: time infinity, dose 30 mg/kg, route oral; conditions: plasma; outline: as §1
[14] = AUC (0 to infinity) in wild-type mouse at 30 mg/kg, po in presence of CBIO; set-up: time infinity, dose 30 mg/kg, route oral; conditions: plasma; outline: as §1
Cerebellum [15] = assay: Drug uptake in wild-type mouse cerebellum at 30 mg/kg, po after 1 hr; set-up: dose 30 mg/kg, route oral; conditions: in vivo
Outline: (§3)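 Wild-type or DAAO knockout mice were given D-serine 30 mg/kg orally. At 1 h, cerebellum and frontal cortex were excised, weighed and frozen at −80°C. Tissue was homogenized and sonicated in 20 volumes (w/v) methanol and spun at 50,000g for 15 min at 4°C. The supernatant was dried, derivatized for 2 min at room temperature, and D-serine was quantified by C18 HPLC with fluorescence detection.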

Cerebellum [16] = assay: Drug uptake in DAAO knockout mouse cerebellum at 30 mg/kg, po after 1 hr; set-up: dose 30 mg/kg, route oral; conditions: in vivo; outline: as §3
Cortex [17] = assay: Drug uptake in wild-type mouse cortex at 30 mg/kg, po after 1 hr; set-up: dose 30 mg/kg, route oral; conditions: in vivo; outline: as §3
Cortex [18] = assay: Drug uptake in DAAO knockout mouse cortex at 30 mg/kg, po after 1 hr; set-up: dose 30 mg/kg, route oral; conditions: in vivo; outline: as §3

## N[C@H](CO)C(=O)O [(D)-SERINE]
[1]
  Tmax: 0.7 h
[2]
  Tmax: 1 h
[3]
  Tmax: 2.7 h
[4]
  Cmax: 19600 ng/mL
[5]
  Cmax: 24300 ng/mL
[6]
  Cmax: 27800 ng/mL
[7]
  half-life: 1.2 h
[8]
  half-life: 1.5 h
[9]
  half-life: > 10 h
[10]
  AUC(0-t): 40600 ng·h/mL
[11]
  AUC(0-t): 65800 ng·h/mL
[12]
  AUC(0-t): 95800 ng·h/mL
[13]
  AUC(0-inf): 46000 ng·h/mL
[14]
  AUC(0-inf): 80900 ng·h/mL
Cerebellum [15]
  Drug uptake: Not Active
Cerebellum [16]
  Drug uptake: Active
Cortex [17]
  Drug uptake: Active
Cortex [18]
  Drug uptake: Active
